Experimental data as given in ChEMBL document CHEMBL1955761, “Privileged scaffolds or promiscuous binders: a comparative study on rhodanines and related heterocycles in medicinal chemistry” (J Med Chem, 2012).
The source made the active and inactive calls.

Tests used:
[1] = tested on: Escherichia coli; experiment: Inhibition of Escherichia coli MetAP at 10 uM after 15 mins by fluorescence analysis
[2] = molecular target: Prothrombin (Bos taurus) (UniProt P00735); experiment: Inhibition of bovine plasma thrombin using Boc-Val-Pro-Arg-AMC as substrate at 25 uM preincubated for 15 mins measured after 10 mins by fluorimetric assay
How it was run: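 Purchased bovine plasma thrombin at 10 nM final, preincubated 15 min with 25 μM inhibitor; reaction started with 50 μM substrate. Buffer 50 mM Tris-HCl pH 7.5, 150 mM NaCl, 0.05% Tween 20. Triplicate, averaged.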

[3] = tested on: Escherichia coli; experiment: Inhibition of Escherichia coli MurA using PEP as substrate assessed as inorganic phosphate release at 25 uM preincubated for 10 mins measured after 60 mins […]
[4] = tested on: Dengue virus; experiment: Inhibition of Dengue virus NS2B-NS3 protease using Abz-NleKRRS-3-(NO2)Y as substrate at 50 uM preincubated for 15 mins measured every sec for 15 mins by fluorimetric analysis

SMILES	inhibition [1]	inhibition [2]	inhibition [3]	inhibition [4]
Cn1cc(/C=C2\SC(=S)NC2=O)c2ccccc21	12%	27%	18%	45%
CC(=O)N1C(=S)NC(=O)[C@@H]1CCC(N)=O	13%	inactive	inactive	inactive
C/C(=C1/NC(=S)NC1=O)c1cccs1	42%	20%	50%	43%
CC(=O)n1cc(/C=C2\SC(=S)NC2=O)c2ccccc21	inactive	31%	18%	46%
O=C1NC(=S)N/C1=C\c1cnc[nH]1	83%	30%	57%	29%
COc1ccccc1/C=C1\NC(=S)NC1=O	18%	15%	10%	28%
CC(=O)n1cc(/C=C2\NC(=S)NC2=O)c2ccccc21	15%	11%	13%	43%
CC(=O)N1C(=S)NC(=O)[C@@H]1CC(C)C	13%	inactive	inactive	inactive
CCCC/C=C1\NC(=S)NC1=O	66%	14%	11%	25%
C/C(=C1/SC(=S)NC1=O)c1ccccc1	inactive	19%	33%	23%
CN(C)c1ccc(/C=C2\NC(=S)NC2=O)cc1	75%	25%	51%	42%
CN(C)c1ccc(/C=C2\SC(=S)NC2=O)cc1	inactive	21%	15%	36%
O=C1NC(=S)N/C1=C1/CCOc2ccccc21	28%	18%	43%	43%
COc1cccc(/C=C2\SC(=S)NC2=O)c1	inactive	11%	10%	33%
O=C1NC(=S)NC1=C(c1ccccc1)c1ccccc1	24%	inactive	inactive	inactive
Cn1cc(/C=C2\SC(=O)NC2=O)c2ccccc21	inactive	25%	inactive	41%
O=C1NC(=S)N/C1=C\c1c(F)c(F)c(F)c(F)c1F	13%	29%	17%	24%

SMILES	inhibition [1]	inhibition [2]	inhibition [3]	inhibition [4]
Cc1ccc(/C=C2\NC(=S)NC2=O)cc1	15%	14%	inactive	31%
CCCCC/C=C1\NC(=S)NC1=O	27%	16%	17%	18%
Cn1cc(/C=C2\NC(=S)NC2=O)c2ccccc21	inactive	22%	16%	50%
O=C1NC(=O)/C(=C/c2ccccc2)S1	inactive	15%	inactive	25%
Cc1ccc(/C=C2\SC(O)=NC2=O)cc1	inactive	18%	inactive	17%
O=C1NC(=O)/C(=C/c2ccco2)S1	inactive	19%	41%	20%
O=C1CSC(=O)N1	inactive	inactive	inactive	13%
COc1ccc(/C=C/C=C2\SC(=O)NC2=O)cc1	inactive	11%	13%	18%
O=C1NC(=O)/C(=C/C2CCCCC2)S1	inactive	inactive	inactive	25%
O=C1NC(=S)N/C1=C\c1ccc(Br)s1	10%	17%	75%	46%
O=C1CSC(=S)N1	inactive	inactive	inactive	14%
C/C(=C1/NC(=S)NC1=O)c1ccccc1	14%	21%	24%	inactive
O=C1NC(=S)S/C1=C1/CCOc2ccccc21	inactive	18%	inactive	44%
O=C1NC(=S)S/C1=C\c1cc(Br)cs1	inactive	21%	18%	47%
O=C1NC(=S)N/C1=C\C=C\c1ccco1	23%	38%	69%	37%
O=C1NC(=S)S/C1=C\c1ccccn1	–	inactive	–	–
Cc1ccc(/C=C2\SC(=S)NC2=O)cc1	–	23%	–	–

More lines, now with the values ahead:

inhibition [1]	inhibition [2]	inhibition [3]	inhibition [4]	SMILES
10%	11%	25%	17%	COc1ccccc1/C=C1\SC(=O)NC1=O
15%	12%	21%	28%	O=C1NC(=S)N/C1=C\c1cccc(O)c1
inactive	23%	10%	25%	O=C1NC(=O)/C(=C/c2ccco2)N1
inactive	20%	69%	inactive	C/C(=C1/SC(=S)NC1=O)c1ccc(F)cc1
inactive	inactive	11%	inactive	O=C1NC(=S)SC1Cc1ccccc1 (stereo not drawn)
17%	inactive	100%	38%	O=C1NC(=O)/C(=C/c2ccccc2)N1
inactive	inactive	inactive	inactive	CC(=O)N1C(=S)NC(=O)[C@@H]1Cc1ccc(O)cc1
12%	inactive	19%	inactive	CC(=O)N1C(=S)NC(=O)[C@@H]1Cc1ccccc1
73%	inactive	63%	15%	O=C1NC(=S)NC1Cc1ccc(O)c(O)c1 (stereo not drawn)
11%	inactive	inactive	35%	O=C1NC(=O)/C(=C2\CCOc3ccccc32)S1
inactive	18%	44%	inactive	O=C1NC(=O)/C(=C/c2sccc2Br)S1
100%	32%	70%	37%	O=C1NC(=O)/C(=C/c2ccc(O)c(O)c2)N1
inactive	16%	inactive	29%	CN(C)c1ccc(/C=C2\NC(=O)NC2=O)cc1
inactive	inactive	inactive	inactive	O=C1NC(=S)N[C@H]1Cc1ccc(O)cc1
inactive	inactive	inactive	18%	COc1ccc(/C=C2\NC(=O)NC2=O)cc1OC
inactive	inactive	inactive	18%	COc1ccccc1/C=C1\NC(=O)NC1=O
inactive	23%	15%	46%	O=C1NC(=S)S/C1=C\c1ccc(Cl)cc1Cl
inactive	20%	inactive	34%	Cn1cc(/C=C2\NC(=O)NC2=O)c2ccccc21
inactive	29%	38%	11%	O=C1NC(=O)/C(=C/c2ccc(Cl)s2)S1
inactive	inactive	15%	inactive	CC(=O)N1C(=S)NC(=O)[C@H]1Cc1ccccc1
18%	23%	29%	inactive	C/C(=C1/NC(=S)NC1=O)c1ccc(F)cc1
90%	37%	78%	44%	O=C1NC(=O)/C(=C/c2ccc(O)c(O)c2)S1
inactive	inactive	inactive	15%	O=C1NC(=O)/C(=C/c2ccc(Cl)cc2Cl)N1
12%	32%	66%	42%	COc1cc(/C=C2\SC(=S)NC2=O)ccc1O
84%	inactive	79%	inactive	O=C1NC(=O)C(Cc2ccc(O)c(O)c2)N1 (stereo not drawn)
inactive	inactive	inactive	inactive	CC(=O)N1C(=S)NC(=O)[C@@H]1Cc1c[nH]c2ccccc12
11%	inactive	inactive	18%	O=C1NC(=O)/C(=C/c2cccc(O)c2)S1
